Measurements taken from ChEMBL document CHEMBL3734704, “Synthesis and Biological Evaluation of Novel Bouchardatine Derivatives as Potential Adipogenesis/Lipogenesis Inhibitors for Antiobesity Treatment” (J Med Chem, 2015).
Active and inactive are the calls of the source. No cut-off for these calls is given here.

Columns and labels:
3T3-L1 [1] = experiment: Inhibition of cell differentiation in mouse 3T3L1 cells assessed as delayed time point of cell contact inhibition at 0.5 uM for 9 days; format: functional
Summary of the method: (§1)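 3T3-L1 preadipocytes were induced to differentiate (IBMX/dexamethasone/insulin for 3 days, then insulin) with compound added from day 0 at 0.5 or 5 µM; DMSO vehicle served as control. Cells were collected and counted every day to follow proliferation and to find when contact inhibition resumed.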

[2] = Decrease in triglyceride level in mouse 3T3L1 cells during all developmental stages at 0.5 uM for 9 days; format: functional, cell-based; conditions: 3T3-L1
Summary of the method: (§2)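 During 3T3-L1 differentiation with compound present (0.5 µM, or 5 µM for one compound), cells were collected and counted every day and triglyceride content was measured by TG assay.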

HepG2 [3] = experiment: Decrease in triglyceride level in human HepG2 cells at 1 uM after 24 hrs by GPO-POD assay in presence of 0.5 mM oleic acid sodium; format: functional
Summary of the method: (§3)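 HepG-2 cells seeded, then after 24 h exposed to 0.5 mM oleic acid sodium plus compound (1 µM; dose series up to 10 µM) for 24 h, DMSO vehicle. Cells lysed in 0.2% Triton X-100 for 1 h, sonicated, centrifuged. Triglyceride measured by GPO-POD kit and cholesterol by kit, both normalized to BCA protein; n = 3.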

HepG2 [4] = experiment: Decrease in cholesterol level in human HepG2 cells at 1 uM after 24 hrs by […] assay in presence of 0.5 mM oleic acid sodium; format: functional; summary of the method: as §3
[5] = Decrease in triglyceride accumulation in mouse 3T3L1 cells at 10 uM for 3 days oil red O staining based microscopic analysis; format: functional, cell-based; conditions: 3T3-L1
Summary of the method: (§4)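 3T3-L1 cells differentiated from 2 days post-confluence with IBMX/dexamethasone/insulin cocktail for 3 days, then insulin medium to Day 6. Compounds at 1 and 10 µM added Day 0 for 3 days. Triglyceride read on Day 6 with Oil Red O (formaldehyde fixation, 30 min stain, isopropanol extraction, OD 510 nm); n = 3.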

3T3-L1 [6] = experiment: Activation of AMPK alpha in mouse 3T3L1 cells assessed as increase in phophorylated AMPK alpha at Thr 172 residue level at 0.2 mM after 10 mins by western blot analysis; format: cell-based
Summary of the method: (§5)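 3T3-L1 cells in DMEM/10% FBS at 37 °C, 5% CO2, exposed for 10 min, 2 h or 24 h alongside a DMSO vehicle. Cells were lysed in RIPA with PMSF, Na3VO4, NaF and protease inhibitors. Lysates were run on SDS-PAGE and blotted to PVDF, blocked in 5% BSA, then probed with primary antibodies for 16 h at 4 °C and an HRP secondary. Bands were normalised to GAPDH, with the 10 min DMSO group set as 100%; n = 3.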

3T3-L1 [7] = experiment: Activation of AMPK-mediated ACC in mouse 3T3L1 cells assessed as increase in phophorylated ACC level at 0.2 mM after 10 mins by western blot analysis; format: cell-based; summary of the method: as §5
[8] = Downregulation of C/EBP alpha mRNA level in mouse 3T3L1 cells at 0.2 mM after 2 hrs by RT-PCR analysis; format: functional, cell-based; conditions: 3T3-L1
[9] = Downregulation of PPAR-gamma mRNA level in mouse 3T3L1 cells at 0.2 mM after 2 hrs by RT-PCR analysis; format: functional, cell-based; conditions: 3T3-L1
3T3-L1 [10] = experiment: Effect on LKB1 expression in mouse 3T3L1 cells at 0.2 mM after 10 mins, 2 and 24 hrs by western blot analysis; format: functional, cell-based; summary of the method: as §5
[11] = Downregulation of C/EBP beta mRNA level in mouse 3T3L1 cells at 0.2 mM after 24 hrs by RT-PCR analysis; format: functional, cell-based; conditions: 3T3-L1
3T3-L1 [12] = experiment: Activation of AMPK alpha in mouse 3T3L1 cells assessed as increase in phophorylated AMPK alpha at Thr 172 residue level at 0.2 mM after 24 hrs by western blot analysis; format: cell-based; summary of the method: as §5
3T3-L1 [13] = experiment: Activation of AMPK-mediated ACC in mouse 3T3L1 cells assessed as increase in phophorylated ACC level at 0.2 mM after 24 hrs by western blot analysis; format: cell-based; summary of the method: as §5
[14] = Downregulation of C/EBP delta mRNA level in mouse 3T3L1 cells at 0.2 mM after 24 hrs by RT-PCR analysis; format: functional, cell-based; conditions: 3T3-L1
[15] = Downregulation of C/EBP alpha mRNA level in mouse 3T3L1 cells at 0.2 mM after 24 hrs by RT-PCR analysis; format: functional, cell-based; conditions: 3T3-L1
[16] = Downregulation of PPAR-gamma mRNA level in mouse 3T3L1 cells at 0.2 mM after 24 hrs by RT-PCR analysis; format: functional, cell-based; conditions: 3T3-L1
[17] = Downregulation of SREBP-1c mRNA level in mouse 3T3L1 cells at 0.2 mM after 24 hrs by RT-PCR analysis; format: functional, cell-based; conditions: 3T3-L1
[18] = Decrease in triglyceride level in mouse 3T3L1 cells during all developmental stages at 5 uM for 9 days; format: functional, cell-based; conditions: 3T3-L1; summary of the method: as §2
3T3-L1 [19] = experiment: Inhibition of cell proliferation in mouse 3T3L1 cells at 5 uM for 9 days; format: functional, cell-based; summary of the method: as §1
3T3-L1 [20] = experiment: Inhibition of cell differentiation in mouse 3T3L1 cells assessed as delayed time point of cell contact inhibition at 5 uM for 9 days; format: functional; summary of the method: as §1
[21] = Decrease in triglyceride accumulation in mouse 3T3L1 cells at 1 uM for 3 days oil red O staining based microscopic analysis; format: functional, cell-based; conditions: 3T3-L1; summary of the method: as §4

O=Cc1c(-c2nc(NCCCN3CCOCC3)c3ccccc3n2)[nH]c2ccccc12
Time (3T3-L1 [1]): 6 days
inhibition [2]: Active

O=Cc1c(-c2nc(NCCN3CCCCC3)c3ccccc3n2)[nH]c2ccccc12
inhibition (HepG2 [3]): Active
inhibition (INH) (HepG2 [4]): > 50%
Time (3T3-L1 [1]): 6 days
inhibition [2]: Active
inhibition [5]: 87.2%

O=c1[nH]c(-c2[nH]c3ccccc3c2/C=N/CCN2CCCC2)nc2ccccc12
Time (3T3-L1 [1]): 6 days
inhibition [2]: Active

CN(C)CCCC/N=C/c1c(-c2nc3ccccc3c(=O)[nH]2)[nH]c2ccccc12
Time (3T3-L1 [1]): 6 days
inhibition [2]: Active

O=Cc1c(-c2nc(NCCc3ccccc3)c3ccccc3n2)[nH]c2ccccc12
inhibition (INH) (HepG2 [4]): > 50%

CCN(CC)CCNc1nc(-c2[nH]c3ccccc3c2C=O)nc2ccccc12
inhibition (HepG2 [3]): Active
inhibition (INH) (HepG2 [4]): > 50%
inhibition [5]: 87.3%

NC(=O)c1ncn([C@@H]2O[C@H](COP(=O)(O)O)[C@@H](O)[C@H]2O)c1N
Activity (3T3-L1 [6]): Active
Activity (3T3-L1 [7]): Active
inhibition [8]: Active
inhibition [9]: Active
Activity (3T3-L1 [10]): inactive
inhibition [11]: Active
Activity (3T3-L1 [12]): Active
Activity (3T3-L1 [13]): Active
inhibition [14]: Active
inhibition [15]: Active
inhibition [16]: Active
inhibition [17]: Active

CN(C)CCNc1nc(-c2[nH]c3ccccc3c2C=O)nc2ccccc12
inhibition (HepG2 [3]): Active
inhibition [5]: 80.1%

CN1CCN(c2nc(-c3[nH]c4ccccc4c3C=O)nc3ccccc23)CC1
inhibition [5]: 81.6%

CCN(CC)c1nc(-c2[nH]c3ccccc3c2C=O)nc2ccccc12
inhibition [5]: 82.2%

O=Cc1c(-c2nc3ccccc3c(=O)[nH]2)[nH]c2ccccc12
inhibition (INH) (HepG2 [3]): 16.7%
inhibition (INH) (HepG2 [4]): 24.1%
inhibition [18]: Active
inhibition (3T3-L1 [19]): Active
Time (3T3-L1 [20]): 5 days
inhibition [21]: 14.8%
inhibition [5]: 20.1%
